Experiments:
Type in all cases: functional, Artery
[1] = test system: Rattus norvegicus; experiment: The compound was tested for the maximum fall in systolic blood pressure 1-6 hr of 1.0 mg/kg oral dose administration in rats
In short: (§1)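 Conscious spontaneously hypertensive rats of Japanese (Okamoto) strain, 14-24 weeks old, hypertensive if systolic pressure >180 mmHg; groups of six per dose level unless indicated. Oral gavage via esophageal needle as solution or suspension in 1% w/v methylcellulose. Tail-cuff systolic pressure (each value mean of ≥6 recordings) taken predose and at intervals up to 6 h postdose.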

[2] = test system: Rattus norvegicus; experiment: The compound was tested for the maximum fall in systolic blood pressure 1-6 hr of 3.0 mg/kg oral dose administration in rats; in short: as §1
[3] = test system: Rattus norvegicus; experiment: The compound was tested for the maximum fall in systolic blood pressure 1-6 hr of 10.0 mg/kg oral dose administration in rats; in short: as §1
[4] = test system: Rattus norvegicus; experiment: The compound was tested for the maximum fall in systolic blood pressure 1-6 hr of 10 mg/kg oral dose administration in rats; in short: as §1
[5] = test system: Rattus norvegicus; experiment: The compound was tested for the maximum fall in systolic blood pressure 1-6 hr of 0.1 mg/kg oral dose administration in rats; in short: as §1
[6] = test system: Rattus norvegicus; experiment: The compound was tested for the maximum fall in systolic blood pressure 1-6 hr of 0.3 mg/kg oral dose administration in rats; in short: as §1
[7] = test system: Rattus norvegicus; experiment: The compound was tested for the maximum fall in systolic blood pressure 1-6 hr of 3 mg/kg oral dose administration in rats; in short: as §1

| SMILES | Max fall in blood pressure [1] [%] | Max fall in blood pressure [2] [%] | Max fall in blood pressure [3] [%] | further results |
| --- | --- | --- | --- | --- |
| CC1(C)C=C(N2CCCC2=O)c2cc(C#N)ccc2N1 | 10 | 29 | 49 |  |
| CC1(C)Oc2ccc(Cl)cc2C(N2CCCC2=O)C1O (centres undefined) |  |  |  | Max fall in blood pressure [4]: 37% |
| CNC(=O)NC1c2cc(C#N)ccc2CC(C)(C)C1O (centres undefined) |  | 23 | 52 |  |
| CC1(C)C=C(N2CCCC2=O)c2cc(Cl)ccc2N1 |  |  |  | Max fall in blood pressure [4]: 13% |
| CC1(C)Cc2ccc(C#N)cc2C(N2CCCC2=O)C1O (centres undefined) |  | 29 | 32 |  |
| CC(=O)NC1c2cc(C#N)ccc2OC(C)(C)C1O (centres undefined) | 67 | 47 |  | Max fall in blood pressure [5]: 18% |
| CC(=O)NC1c2cc(C#N)ccc2CC(C)(C)C1O (centres undefined) | 22 | 34 |  |  |
| CNC(=O)CC1c2cc(C#N)ccc2OC(C)(C)C1O (centres undefined) |  | 9 |  |  |
| CC(=O)CC1c2cc(C#N)ccc2OC(C)(C)C1O (centres undefined) | 5 |  | 30 |  |
| CC1(C)C=C(N2CCCC2=O)c2cc(Br)ccc2N1 |  |  |  | Max fall in blood pressure [4]: 4% |
| CN(C)C(=O)CC1c2cc(C#N)ccc2OC(C)(C)C1O (centres undefined) | 28 | 51 |  |  |
| CNC(=O)NC1c2cc(C#N)ccc2OC(C)(C)[C@H]1O (some centres undefined) | 61 |  |  | Max fall in blood pressure [6]: 31% |
| CC1(C)C=C(N2CCCC2=O)c2cc(C#N)ccc2C1 | 23 | 50 |  |  |
| CC1(C)C=C(N2CCCC2=O)c2cc(C#N)ccc2O1 |  |  |  | Max fall in blood pressure [5]: 12%; Max fall in blood pressure [6]: 47% |
| CC1(C)Nc2ccc(C#N)cc2C(N2CCCC2=O)C1O (centres undefined) |  | 26 | 39 | Max fall in blood pressure [4]: 9% |
| CN1CCC(C2c3cc(C#N)ccc3OC(C)(C)C2O)C1=O (centres undefined) |  |  | 21 | Max fall in blood pressure [7]: 10% |
| CC1(C)Oc2ccc(C#N)cc2C(NC(=O)c2ccccc2)C1O (centres undefined) |  |  | 41 | Max fall in blood pressure [6]: 16% |
| CC1(C)Nc2ccc(Cl)cc2C(N2CCCC2=O)C1O (centres undefined) |  |  |  | Max fall in blood pressure [4]: 8% |
| CC1(C)Cc2ccc(C#N)cc2C(NC(=O)c2ccccc2)C1O (centres undefined) |  | 16 | 44 |  |
| CC1(C)Nc2ccc(Br)cc2C(N2CCCC2=O)C1O (centres undefined) |  |  |  | Max fall in blood pressure [4]: 6% |
| CC1(C)Oc2ccc(C#N)cc2C(N2CCCC2=O)C1O (centres undefined) [CROMAKALIM] | 47 |  |  | Max fall in blood pressure [6]: 39% |

Reference: ChEMBL document CHEMBL1125794, “Synthesis and antihypertensive activity of pyran oxygen and amide nitrogen replacement analogues of the potassium channel activator cromakalim” (1991)
